From PubChem BioAssay AID504831 (Southern Research Specialized Biocontainment Screening …, 2011)

These compounds were tested on Bladder 5637 cells viability, CellTiter-Glo, 72 h (assay: cytotoxicity in 5637 bladder cells, dose response, cytotoxicity control for bacterial capsule biogenesis inhibitors, cell-based, set 3 (AID 504831)).
Method in brief: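 Test system: Human bladder carcinoma 5637 cell line | Compound dosing: 8 doses, 2.3–300 µM | Timing: 72 h treatment | Measured by: CellTiter-Glo luminescence | Read-out: CC50 from viability relative to cell control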

Structure (SMILES) | CC50 [µM]
O=C(Nc1cc(-c2ccccc2)sc1C(=O)O)c1ccc(Cl)s1 | 71.5
O=C(Nc1cc(-c2ccccc2)sc1C(=O)O)c1cccc(Cl)c1 | 52.6
O=C(Nc1cc(-c2ccccc2)sc1C(=O)O)c1cccc(F)c1 | 76.9
O=C(O)c1sc(-c2ccccc2)cc1NC(=O)C1CCCCC1 | 115
CCOc1ccc(-c2cc(NC(=O)c3ccc(OC)c(OC)c3)c(C(=O)O)s2)cc1 | 82.8
O=C(Nc1cc(-c2ccccc2)sc1C(=O)O)c1cc2ccccc2o1 | 167
Cc1c(C(=O)Nc2cc(-c3ccccc3)sc2C(=O)O)oc2ccccc12 | 48.7
O=C(Nc1cc(-c2ccccc2)sc1C(=O)O)c1ccc(Br)o1 | 104
Cc1onc(-c2ccccc2)c1C(=O)Nc1cc(-c2ccccc2)sc1C(=O)O | 52.6
COC(=O)c1sc(-c2ccccc2)cc1NC(=O)c1c(F)cccc1F | 10.4
CCOc1ccc(-c2cc(NC(=O)c3cccc(Cl)c3)c(C(=O)O)s2)cc1 | 83.9
O=C(Nc1cc(-c2ccccc2)sc1C(=O)O)c1cccs1 | 89.3
Cc1ccc(C(=O)Nc2cc(-c3ccccc3)sc2C(=O)O)s1 | 63.6
O=C(Nc1cc(-c2ccccc2)sc1C(=O)O)c1ccc2c(c1)OCCO2 | 82.1
O=C(Nc1cc(-c2ccccc2)sc1C(=O)O)c1cc(Cl)c2c(c1)OCCO2 | 242
O=C(O)c1sc(-c2ccccc2)cc1NC(=O)C1CCCC1 | 169
